From ChEMBL document CHEMBL1123574, “Plant antitumor agents. 28. Resolution of a key tricyclic synthon, 5'(RS)-1,5-dioxo-5'-ethyl-5'-hydroxy-2'H,5'H,6'H-6'-oxopyrano[3' ,4'- f]delta 6,8-tetrahydro-indolizine: total synthesis and antitumor activity of 20(S)- and 20(R)-camptothecin” (1987) come the findings set out here.

Holding throughout (format): functional
For experiment [1], the system named is Mus musculus. Put plainly: L-1210 mouse leukemia life prolongation activity was measured as T/C (mean survival time of treated animals divided by the mean survival time of the controls times 100) at dose 5 mg/kg. The procedure, abridged: (§1)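 In vivo L-1210 leukemia in mice, run by NCI contractors by standard procedures. Two intraperitoneal doses given, on day 1 and day 5 of the study. Readout is mean survival time of treated animals over that of controls, ×100 (T/C).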

Experiment [2] concerns Mus musculus. Briefly: L-1210 mouse leukemia life prolongation activity was measured as T/C (mean survival time of treated animals divided by the mean survival time of the controls times 100) at dose 1.25 mg/kg. The procedure, abridged:
as §1

Experiment [3] has as its system Mus musculus. Briefly: L-1210 mouse leukemia life prolongation activity was measured as T/C (mean survival time of treated animals divided by the mean survival time of the controls times 100) at dose 10 mg/kg. In short, it runs like this:
as §1

The subject of experiment [4] is Mus musculus. Put plainly: L-1210 mouse leukemia life prolongation activity was measured as T/C(mean survival time of treated animals divided by the mean survival time of the controls times 100) at dose 2.5 mg/kg. In short, it runs like this:
as §1

For experiment [5], the system named is Mus musculus. Briefly: L-1210 mouse leukemia life prolongation activity was measured as T/C (mean survival time of treated animals divided by the mean survival time of the controls times 100) at dose 20 mg/kg. In short, it runs like this:
as §1

The subject of experiment [6] is Mus musculus. Briefly: L-1210 mouse leukemia life prolongation activity was measured as T/C (mean survival time of treated animals divided by the mean survival time of the controls times 100) at dose 2.5 mg/kg. The procedure, abridged: as §1
In experiment [7] the test system is Mus musculus. Put plainly: L-1210 mouse leukemia life prolongation activity was measured as T/C (mean survival time of treated animals divided by the mean survival time of the controls times 100) at dose 80 mg/kg. The procedure, abridged:
as §1

For experiment [8], the system named is Mus musculus. Briefly: L-1210 mouse leukemia life prolongation activity was measured as T/C (mean survival time of treated animals divided by the mean survival time of the controls times 100) at dose 40 mg/kg. In short, it runs like this:
as §1

`CC[C@@]1(O)C(=O)OCc2c1cc1n(c2=O)Cc2cc3ccccc3nc2-1` [CAMPTOTHECIN]: the T/C worked out at 185 with Mus musculus [1], 129 with Mus musculus [2], 250 with Mus musculus [3] and 147 with Mus musculus [4].
`CC[C@]1(O)C(=O)OCc2c1cc1n(c2=O)Cc2cc3ccccc3nc2-1`: the T/C turned out to be 114 in the experiment with Mus musculus [1], 118 in the experiment on Mus musculus [3], 132 with Mus musculus [5] and 114 in the experiment with Mus musculus [6].
As to `CC[C@@](O)(C(=O)[O-])c1cc2n(c(=O)c1CO)Cc1cc3ccccc3nc1-2.[Na+]`, the T/C in the experiment on Mus musculus [7] was found to be 215; with Mus musculus [8] it was 181; in the experiment on Mus musculus [3], 126; in the experiment with Mus musculus [5], 167.
